The values that follow come from article PMC2119646 (The Journal of Cell Biology, 1993).

The subject of assay [1] is angiogenesis in vivo. The conditions noted are these: Table VII; source Fibronectin, others; ref Eijan et al., 1991; cited from earlier work.
The test system of assay [2] is Bovine adrenal capillary endothelial cells. Briefly: endothelial cell migration in an inverted modified Boyden chamber. In kind it is cell-based. The method, boiled down: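 Bovine capillary endothelial cells at passages 10-15 were starved 24 h in DME/0.1% BSA and adhered 1-2 h at 37°C to a gelatinized filter. The chamber was reinverted, with test material in the top well, and incubated 3-4 h at 37°C. Migrated cells were counted in 10 high-power fields, in quadruplicate, with experiments repeated at least twice. Results were expressed as % of positive-control migration after background subtraction and corrected for >10% detachment.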

Assay [3] concerns neovascularization in the rat cornea. The assay is described as follows: rat cornea neovascularization assay. It counts as in vivo. The conditions noted are these: Table I, Hydron pellets with TSP1 protein or fragments at 25-30 nM, without bFGF, vigorous vessel ingrowth from the limbus at 7 d = positive.

In the case of G R G D, in assay [1], the “Small Peptides Able to Inhibit Angiogenesis In Vivo” value is given as “Able to Inhibit Angiogenesis In Vivo”.
Regarding SPWD I C*SVTC*GGGVQKRSK [Mal III], the “ED50 for inhibition of migration with pure recombinant bFGF as inducer” value in assay [2] (retest of peptide with recombinant bFGF instead of conditioned media) stood at 7 µM.
For “TGF beta 1: Recombinant TGFβ1 purchased from R & D Sys. [reference compound]”, the “concentrations that stimulated endothelial cell migration” value in assay [2] (TGFβ dose response, Fig. 8) is 0.04 to 0.4 pM.
“TSP: Human thrombospondin-1 purified from platelet releasate, 450-kD trimer”: in assay [3], the “Positive corneas/number implanted, Alone” value is 0/5. In addition, in assay [2] (Table VI, bFGF 10 ng/ml plus TGFβ 0.2 ng/ml or TSP 2.5 µg/ml, no antiserum), the “Migration of endothelial cells to upper chamber (%), Control, with bFGF” value is less than 1%. Besides, in assay [2] (bFGF 10 ng/ml, Fig. 4 b), the “ability to block endothelial cell migration stimulated by bFGF” value is on record as “complete inhibition”.
For “bFGF: Recombinant bFGF, inducer and positive control [reference compound]”, the “Migration of endothelial cells to upper chamber (%), Control” value in assay [2] (Table VI, addition alone: TGFβ 1 pg/ml or bFGF 10 ng/ml, no antiserum) came to 100%.
